Source: ChEMBL document CHEMBL1147831, “Kinesin spindle protein (KSP) inhibitors. Part 4: Structure-based design of 5-alkylamino-3,5-diaryl-4,5-dihydropyrazoles as potent, water-soluble inhibitors of the mitotic kinesin KSP” (Bioorg Med Chem Lett, 2006)
pEC50, pIC50: −log10 of the molar value. Values after ≈ are worked out from the molar mass of the structure shown.

Assays:
[1] = target: T1, Kinesin-like protein KIF11 (Homo sapiens, UniProt P52732); assay: Inhibition of KSP by ATPase assay
T1 sequence (P52732 whole entry): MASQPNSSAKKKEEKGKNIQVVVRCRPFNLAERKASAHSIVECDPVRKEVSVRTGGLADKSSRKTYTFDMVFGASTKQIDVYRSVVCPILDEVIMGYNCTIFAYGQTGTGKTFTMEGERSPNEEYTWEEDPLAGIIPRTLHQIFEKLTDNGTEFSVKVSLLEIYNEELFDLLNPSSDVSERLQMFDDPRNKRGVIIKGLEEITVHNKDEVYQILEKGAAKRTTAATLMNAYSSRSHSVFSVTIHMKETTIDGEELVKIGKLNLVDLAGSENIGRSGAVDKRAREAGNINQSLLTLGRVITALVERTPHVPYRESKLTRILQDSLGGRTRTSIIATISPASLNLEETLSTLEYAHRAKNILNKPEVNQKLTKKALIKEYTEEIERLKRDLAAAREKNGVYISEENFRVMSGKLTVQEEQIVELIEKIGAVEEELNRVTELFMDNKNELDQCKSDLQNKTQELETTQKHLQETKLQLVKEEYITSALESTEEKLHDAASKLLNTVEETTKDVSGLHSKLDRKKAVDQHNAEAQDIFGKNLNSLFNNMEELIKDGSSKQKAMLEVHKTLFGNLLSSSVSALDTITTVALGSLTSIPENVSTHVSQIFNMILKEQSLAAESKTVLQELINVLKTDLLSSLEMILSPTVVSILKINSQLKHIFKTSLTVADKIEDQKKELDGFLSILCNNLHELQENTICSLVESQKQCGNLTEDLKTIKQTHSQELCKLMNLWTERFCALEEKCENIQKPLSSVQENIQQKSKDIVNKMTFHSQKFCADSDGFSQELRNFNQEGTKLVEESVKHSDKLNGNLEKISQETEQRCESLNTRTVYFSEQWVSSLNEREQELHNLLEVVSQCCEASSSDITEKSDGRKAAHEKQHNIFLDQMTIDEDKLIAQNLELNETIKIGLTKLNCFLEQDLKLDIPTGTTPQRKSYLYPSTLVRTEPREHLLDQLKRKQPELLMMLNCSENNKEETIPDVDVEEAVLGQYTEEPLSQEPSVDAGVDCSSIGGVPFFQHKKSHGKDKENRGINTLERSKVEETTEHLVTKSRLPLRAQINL

[2] = Partition coefficient, log P of the compound; type: physicochemical; details: octanol/water
[3] = Solubility in citrate at pH 6.5; type: physicochemical
Procedure, shortened: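 Crystalline solid; solubility determined in pH 6.5 citrate buffer.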

[4] = Half life in mongrel dog at 0.25 mg/kg, iv; type: ADME, organism-based, Canis lupus familiaris; set-up: dose 0.25 mg/kg, route intravenous; details: in vivo
Procedure, shortened: (§1)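 Single iv dose of 0.25 mpk given to two mongrel dogs, one male and one female.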

[5] = tested on: A2780; assay: Mitotic arrest in human A2780 cells; type: functional, cell-based
[6] = Volume of distribution in mongrel dog at 0.25 mg/kg, iv; type: ADME, organism-based, Canis lupus familiaris; set-up: dose 0.25 mg/kg, route intravenous; details: in vivo, read-out: Vdss; procedure, shortened: as §1
[7] = Clearance in mongrel dog at 0.25 mg/kg, iv; type: ADME, organism-based, Canis lupus familiaris; set-up: dose 0.25 mg/kg, route intravenous; details: in vivo; procedure, shortened: as §1
[8] = Solubility in citrate at pH 4.0; type: physicochemical
Procedure, shortened: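 Solubility of crystalline solid determined in citrate buffer at pH 4.0.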

[9] = Aqueous solubility at pH 10.3; type: physicochemical; details: aqueous medium
Procedure, shortened: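 Solubility of crystalline material measured in water; final pH of the solution was 10.3.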

[10] = target: Voltage-gated inwardly rectifying potassium channel KCNH2 (Homo sapiens, UniProt Q12809); assay: Inhibition of hERG expressed in HEK cells by radioligand binding assay; type: toxicity, cell-based, HEK293
Chain of Voltage-gated inwardly rectifying potassium channel KCNH2 (Q12809 whole entry): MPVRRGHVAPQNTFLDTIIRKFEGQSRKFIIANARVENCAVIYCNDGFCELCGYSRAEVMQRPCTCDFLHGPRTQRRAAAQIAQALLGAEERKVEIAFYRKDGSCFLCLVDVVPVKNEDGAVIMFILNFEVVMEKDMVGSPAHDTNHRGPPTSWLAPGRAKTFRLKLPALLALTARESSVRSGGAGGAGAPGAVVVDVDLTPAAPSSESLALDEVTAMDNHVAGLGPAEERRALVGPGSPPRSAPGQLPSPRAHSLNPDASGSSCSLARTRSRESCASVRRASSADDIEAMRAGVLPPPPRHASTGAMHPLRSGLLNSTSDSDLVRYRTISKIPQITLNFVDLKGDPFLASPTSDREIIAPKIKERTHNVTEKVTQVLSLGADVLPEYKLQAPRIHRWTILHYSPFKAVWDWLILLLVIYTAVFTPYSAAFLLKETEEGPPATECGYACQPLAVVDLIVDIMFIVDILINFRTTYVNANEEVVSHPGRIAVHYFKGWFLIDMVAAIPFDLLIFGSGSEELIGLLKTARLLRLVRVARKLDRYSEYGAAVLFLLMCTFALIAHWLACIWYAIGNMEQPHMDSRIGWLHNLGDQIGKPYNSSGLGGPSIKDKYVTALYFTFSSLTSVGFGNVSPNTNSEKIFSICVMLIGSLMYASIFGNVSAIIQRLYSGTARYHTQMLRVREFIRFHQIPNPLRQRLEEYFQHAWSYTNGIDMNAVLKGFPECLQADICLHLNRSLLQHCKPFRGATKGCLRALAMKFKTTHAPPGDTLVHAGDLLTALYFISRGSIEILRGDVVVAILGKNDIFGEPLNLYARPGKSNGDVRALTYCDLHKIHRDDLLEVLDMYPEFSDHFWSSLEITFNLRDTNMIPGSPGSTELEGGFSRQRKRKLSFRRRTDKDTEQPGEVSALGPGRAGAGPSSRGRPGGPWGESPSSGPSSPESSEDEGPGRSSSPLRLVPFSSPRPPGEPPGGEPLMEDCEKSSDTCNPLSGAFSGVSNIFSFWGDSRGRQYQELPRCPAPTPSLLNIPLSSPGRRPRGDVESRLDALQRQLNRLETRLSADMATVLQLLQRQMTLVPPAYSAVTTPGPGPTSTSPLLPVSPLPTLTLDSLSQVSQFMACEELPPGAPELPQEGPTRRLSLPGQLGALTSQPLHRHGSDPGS

SMILES | pIC50 [1] | also measured
NCCCC1(c2ccccc2)CC(c2cc(F)ccc2F)=NN1C(=O)N1CCOCC1 (stereo unspecified) | 6.91 | 
CCNC(=O)N1N=C(c2cc(F)ccc2F)CC1(CCCCO)c1ccccc1 (stereo unspecified) | 6.16 | 
CCNC(=O)N1N=C(c2cc(F)ccc2F)CC1(CCCCNC(=O)c1ncc[nH]1)c1ccccc1 (stereo unspecified) | 6.26 | 
CCNC(=O)N1N=C(c2cc(F)ccc2F)CC1(CCCCNCc1ccccc1)c1ccccc1 (stereo unspecified) | 7.00 | 
CCNC(=O)N1N=C(c2cc(F)ccc2F)CC1(CCCCNC(=O)c1ccccc1)c1ccccc1 (stereo unspecified) | 6.05 | 
NCCCC1(c2ccccc2)CC(c2cc(F)ccc2F)=NN1C(=O)N1CCC1 (stereo unspecified) | 7.26 | 
CCNC(=O)N1N=C(c2cc(F)ccc2F)CC1(CCN)c1ccccc1 (stereo unspecified) | 6.41 | 
CCNC(=O)N1N=C(c2cc(F)ccc2F)CC1(CCCCN1CC2C=CC1C2)c1ccccc1 (stereo unspecified) | 6.92 | 
CCNC(=O)N1N=C(c2cc(F)ccc2F)CC1(CCCCN(C)C)c1ccccc1 (stereo unspecified) | 6.99 | 
CCNC(=O)N1N=C(c2cc(F)ccc2F)CC1(CCCC[N+](C)(C)[O-])c1ccccc1 (stereo unspecified) | 6.23 | 
NCCCC1(c2ccccc2)CC(c2cc(F)ccc2F)=NN1C(=O)N1CCCC1 (stereo unspecified) | 7.59 | 
CCNC(=O)N1N=C(c2cc(F)ccc2F)CC1(CCO)c1ccccc1 (stereo unspecified) | 6.22 | 
CC(=O)N1N=C(c2cc(F)ccc2F)C[C@H]1c1cccc(O)c1 | 7.61 | logP [2]: 3.1; solubility [3]: 29 µg/mL (≈ 0.0917 mM); half-life [4]: 1 h; pEC50 [5]: 7.61; Vd [6]: 1.6 L/kg; clearance [7]: 22.1 mL/min/kg
NCCCC1(c2ccccc2)CC(c2cc(F)ccc2F)=NN1C(=O)N1CCCCC1 (stereo unspecified) | 7.07 | 
CCNC(=O)N1N=C(c2cc(F)ccc2F)CC1(CCCCNC(=O)c1cnc[nH]1)c1ccccc1 (stereo unspecified) | 6.16 | 
CN(C)C(=O)N1N=C(c2cc(F)ccc2F)CC1(CCCN)c1ccccc1 (stereo unspecified) | 8.10 | 
CCNC(=O)N1N=C(c2cc(F)ccc2F)CC1(CCCCN)c1ccccc1 (stereo unspecified) | 7.17 | 
CNC(=O)N1N=C(c2cc(F)ccc2F)CC1(CO)c1ccccc1 (stereo unspecified) | 6.04 | 
CCNC(=O)N1N=C(c2cc(F)ccc2F)CC1(CCCO)c1ccccc1 (stereo unspecified) | 6.13 | 
CN(C)C(=O)N1N=C(c2cc(F)ccc2F)C[C@@]1(CCCN)c1ccccc1 | 8.72 | solubility [8]: > 12000 µg/mL; logP [2]: 1.2; solubility [9]: 1700 µg/mL (≈ 4.4 mM); pIC50 [10]: 4.71; half-life [4]: 14.7 h; pEC50 [5]: 8.28; Vd [6]: 14 L/kg; clearance [7]: 14.5 mL/min/kg
CNC(=O)N1N=C(c2cc(F)ccc2F)CC1(C)c1ccccc1 (stereo unspecified) | 6.55 | 
CCNC(=O)N1N=C(c2cc(F)ccc2F)CC1(CCCCNC(=O)c1ccccn1)c1ccccc1 (stereo unspecified) | 6.41 | 
